Reference: ChEMBL document CHEMBL3797186, “Single Residue Substitutions That Confer Voltage-Gated Sodium Ion Channel Subtype Selectivity in the NaV1.7 Inhibitory Peptide GpTx-1” (J Med Chem, 2016)
Positions of bridges follow the written chain, without caps; N, C: chain ends. Residues, ends and D or L forms follow the SMILES beside them.

Tests used:
Format in all cases: cell-based
[1] = molecular target: T1, Sodium channel protein type 5 subunit alpha (Homo sapiens, UniProt Q14524); assay: Inhibition of human Nav1.5 expressed in HEK293 cells assessed as inward peak current by ion-works quattro patch clamp electrophysiology method
Procedure, shortened: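 Stable HEK293 line expressing human NaV1.5, recorded by population patch clamp on the IonWorks Quattro.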

[2] = molecular target: T2, Sodium channel protein type 9 subunit alpha (Homo sapiens, UniProt Q15858); assay: Inhibition of human Nav1.7 expressed in HEK293 cells by whole cell patch clamp electrophysiology method
[3] = molecular target: T1, Sodium channel protein type 5 subunit alpha; assay: Inhibition of human Nav1.5 expressed in HEK293 cells by whole cell patch clamp electrophysiology method
Procedure, shortened: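 Stable HEK293 line expressing human NaV1.5, recorded on the PatchXpress 7000A. Percent inhibition versus concentration was pooled from at least 10 cells, with two to three points per concentration. The pooled set was fitted with a four-parameter Hill equation to give a single IC50 curve.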

[4] = molecular target: T2, Sodium channel protein type 9 subunit alpha; assay: Inhibition of human Nav1.7 expressed in HEK293 cells assessed as inward peak current by ion-works quattro patch clamp electrophysiology method

T2 sequence (Q15858 whole entry): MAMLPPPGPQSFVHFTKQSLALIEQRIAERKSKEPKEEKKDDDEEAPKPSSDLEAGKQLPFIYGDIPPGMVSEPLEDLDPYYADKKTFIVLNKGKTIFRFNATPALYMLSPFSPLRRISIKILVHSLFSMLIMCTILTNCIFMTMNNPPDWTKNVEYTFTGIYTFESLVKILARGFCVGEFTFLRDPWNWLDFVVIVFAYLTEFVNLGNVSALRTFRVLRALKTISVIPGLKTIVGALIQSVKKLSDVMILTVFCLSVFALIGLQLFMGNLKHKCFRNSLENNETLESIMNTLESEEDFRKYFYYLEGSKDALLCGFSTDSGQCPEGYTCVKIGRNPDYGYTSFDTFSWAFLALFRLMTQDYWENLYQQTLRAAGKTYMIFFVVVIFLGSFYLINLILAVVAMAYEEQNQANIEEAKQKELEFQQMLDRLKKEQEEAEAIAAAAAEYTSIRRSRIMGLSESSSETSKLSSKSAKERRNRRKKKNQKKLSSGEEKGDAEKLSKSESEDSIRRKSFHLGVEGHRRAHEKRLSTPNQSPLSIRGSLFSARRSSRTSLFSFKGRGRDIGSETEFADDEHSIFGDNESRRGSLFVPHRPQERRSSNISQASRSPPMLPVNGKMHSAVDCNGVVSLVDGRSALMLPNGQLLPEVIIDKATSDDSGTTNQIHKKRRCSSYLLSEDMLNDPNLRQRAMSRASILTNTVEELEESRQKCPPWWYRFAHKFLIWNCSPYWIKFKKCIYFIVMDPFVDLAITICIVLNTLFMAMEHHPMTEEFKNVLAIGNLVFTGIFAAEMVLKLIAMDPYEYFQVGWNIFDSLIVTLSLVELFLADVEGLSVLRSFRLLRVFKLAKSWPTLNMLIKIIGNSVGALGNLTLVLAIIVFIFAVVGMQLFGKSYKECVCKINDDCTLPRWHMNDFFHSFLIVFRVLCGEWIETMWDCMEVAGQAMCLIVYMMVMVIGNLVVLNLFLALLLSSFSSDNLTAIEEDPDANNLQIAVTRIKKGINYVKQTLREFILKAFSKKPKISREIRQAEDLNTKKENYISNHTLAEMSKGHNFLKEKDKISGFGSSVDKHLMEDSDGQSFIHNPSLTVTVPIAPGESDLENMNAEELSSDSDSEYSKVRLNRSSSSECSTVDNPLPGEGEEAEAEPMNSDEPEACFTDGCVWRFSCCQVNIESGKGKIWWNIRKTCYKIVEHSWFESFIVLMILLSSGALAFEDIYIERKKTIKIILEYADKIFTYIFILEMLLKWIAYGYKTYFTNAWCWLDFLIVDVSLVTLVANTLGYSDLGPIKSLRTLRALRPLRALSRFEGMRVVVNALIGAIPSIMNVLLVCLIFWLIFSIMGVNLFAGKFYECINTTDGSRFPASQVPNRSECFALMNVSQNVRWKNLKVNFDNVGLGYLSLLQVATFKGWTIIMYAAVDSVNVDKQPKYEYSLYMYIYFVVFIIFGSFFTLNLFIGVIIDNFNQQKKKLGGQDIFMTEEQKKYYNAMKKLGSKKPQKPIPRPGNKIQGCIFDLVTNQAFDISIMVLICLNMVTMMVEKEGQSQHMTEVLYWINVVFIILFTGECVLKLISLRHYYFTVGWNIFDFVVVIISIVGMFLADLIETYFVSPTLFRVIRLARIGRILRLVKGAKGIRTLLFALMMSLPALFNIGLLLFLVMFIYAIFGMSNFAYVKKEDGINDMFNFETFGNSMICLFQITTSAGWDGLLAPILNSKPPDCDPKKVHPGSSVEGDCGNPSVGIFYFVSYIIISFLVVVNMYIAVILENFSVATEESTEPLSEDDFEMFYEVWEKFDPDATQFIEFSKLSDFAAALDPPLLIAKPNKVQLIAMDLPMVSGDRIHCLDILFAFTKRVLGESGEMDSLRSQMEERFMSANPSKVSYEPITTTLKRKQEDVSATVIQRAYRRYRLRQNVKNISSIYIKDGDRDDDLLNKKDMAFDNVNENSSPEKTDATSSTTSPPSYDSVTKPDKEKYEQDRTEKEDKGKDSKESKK
T1 sequence (Q14524 whole entry): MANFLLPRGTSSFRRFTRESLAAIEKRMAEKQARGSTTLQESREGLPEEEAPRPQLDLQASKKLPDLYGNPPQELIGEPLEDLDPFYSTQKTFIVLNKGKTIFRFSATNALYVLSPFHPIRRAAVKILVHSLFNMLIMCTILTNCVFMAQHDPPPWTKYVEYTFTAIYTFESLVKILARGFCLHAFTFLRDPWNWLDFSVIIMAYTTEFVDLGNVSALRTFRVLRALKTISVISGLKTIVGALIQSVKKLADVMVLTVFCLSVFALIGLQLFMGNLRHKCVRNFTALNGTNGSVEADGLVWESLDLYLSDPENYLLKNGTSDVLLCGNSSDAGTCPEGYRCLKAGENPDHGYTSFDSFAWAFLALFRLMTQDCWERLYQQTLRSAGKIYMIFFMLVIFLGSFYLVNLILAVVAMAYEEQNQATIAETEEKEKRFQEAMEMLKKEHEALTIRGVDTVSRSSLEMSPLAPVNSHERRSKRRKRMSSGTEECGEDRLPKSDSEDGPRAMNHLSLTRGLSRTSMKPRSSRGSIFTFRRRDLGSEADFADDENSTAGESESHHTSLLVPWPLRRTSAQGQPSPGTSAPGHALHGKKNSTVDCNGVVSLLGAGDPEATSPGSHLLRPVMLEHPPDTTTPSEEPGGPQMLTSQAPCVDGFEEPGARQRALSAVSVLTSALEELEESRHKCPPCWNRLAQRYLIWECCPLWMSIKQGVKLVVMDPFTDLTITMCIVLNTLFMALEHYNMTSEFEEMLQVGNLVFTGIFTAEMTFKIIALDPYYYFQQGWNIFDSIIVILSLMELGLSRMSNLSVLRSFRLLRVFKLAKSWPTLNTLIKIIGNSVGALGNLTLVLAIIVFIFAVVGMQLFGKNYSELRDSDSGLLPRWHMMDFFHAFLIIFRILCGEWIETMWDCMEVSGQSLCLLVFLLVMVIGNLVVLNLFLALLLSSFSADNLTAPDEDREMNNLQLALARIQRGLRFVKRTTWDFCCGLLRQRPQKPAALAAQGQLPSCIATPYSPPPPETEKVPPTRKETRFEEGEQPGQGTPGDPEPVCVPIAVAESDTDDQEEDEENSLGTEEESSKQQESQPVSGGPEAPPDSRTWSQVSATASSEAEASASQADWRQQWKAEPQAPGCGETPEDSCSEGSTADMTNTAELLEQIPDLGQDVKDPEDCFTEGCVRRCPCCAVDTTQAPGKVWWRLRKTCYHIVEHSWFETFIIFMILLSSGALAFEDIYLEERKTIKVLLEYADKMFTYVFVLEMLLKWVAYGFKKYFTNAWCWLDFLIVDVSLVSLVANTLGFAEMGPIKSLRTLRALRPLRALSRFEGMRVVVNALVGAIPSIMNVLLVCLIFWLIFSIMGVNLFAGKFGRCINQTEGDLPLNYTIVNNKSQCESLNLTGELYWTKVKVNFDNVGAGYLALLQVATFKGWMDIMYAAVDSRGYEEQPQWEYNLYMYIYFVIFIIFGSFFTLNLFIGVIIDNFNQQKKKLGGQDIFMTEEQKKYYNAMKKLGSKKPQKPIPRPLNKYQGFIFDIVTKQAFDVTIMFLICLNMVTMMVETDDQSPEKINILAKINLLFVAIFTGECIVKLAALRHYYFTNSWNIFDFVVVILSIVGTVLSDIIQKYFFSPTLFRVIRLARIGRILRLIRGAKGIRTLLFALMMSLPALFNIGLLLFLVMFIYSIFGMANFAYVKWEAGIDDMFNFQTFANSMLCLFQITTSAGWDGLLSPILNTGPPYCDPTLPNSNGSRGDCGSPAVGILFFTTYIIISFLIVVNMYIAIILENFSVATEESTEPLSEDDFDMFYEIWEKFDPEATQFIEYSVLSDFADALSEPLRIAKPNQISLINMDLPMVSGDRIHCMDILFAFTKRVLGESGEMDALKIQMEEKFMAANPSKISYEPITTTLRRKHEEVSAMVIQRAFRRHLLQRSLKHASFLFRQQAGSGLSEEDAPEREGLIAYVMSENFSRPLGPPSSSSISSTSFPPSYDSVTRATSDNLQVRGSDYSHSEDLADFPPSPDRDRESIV

Row | SMILES | IC50 [1] | IC50 [2] | IC50 [3] | IC50 [4]
1 | CSCC[C@@H]1NC(=O)[C@H](Cc2ccccc2)NC(=O)CNC(=O)[C@H](CC(C)C)NC(=O)[C@@H](NC(=O)[C@@H](N)CC(=O)O)CSSC[C@@H]2NC(=O)[C@@H]3CSSC[C@@H](C(=O)N[C@@H](CCCCN)C(=O)N[C@@H](Cc4ccc(O)cc4)C(=O)N[C@H](C(=O)N[C@@H](Cc4ccccc4)C(N)=O)C(C)C)NC(=O)[C@H](Cc4c[nH]c5ccccc45)NC(=O)[C@H](CCCCN)NC(=O)[C@H](Cc4cnc[nH]4)NC(=O)[C@H]([C@@H](C)O)NC(=O)[C@H](CCCNC(=N)N)NC(=O)[C@H](CO)NC(=O)[C@H](CSSC[C@H](NC(=O)[C@H](CCCCN)NC(=O)[C@H](CCCNC(=N)N)NC1=O)C(=O)N[C@@H](CC(=O)O)C(=O)N1CCC[C@H]1C(=O)N[C@@H](CC(=O)O)C(=O)N[C@@H](CC(N)=O)C(=O)N[C@@H](CC(=O)O)C(=O)N[C@@H](CCCCN)C(=O)N3)NC(=O)[C@H](C(C)C)NC(=O)[C@H](CC(C)C)NC(=O)[C@H](CC(N)=O)NC(=O)[C@@H]1CCCN1C(=O)[C@H](CCCNC(=N)N)NC2=O (H-DCLGFMRKCDPDNDKCCRPNLVCSRTHKWCKYVF-NH2; disulfide 2-17, 9-23, 16-30) | > 5 µM | 4 nM | > 10 µM | –
2 | CSCC[C@@H]1NC(=O)[C@H](Cc2ccccc2)NC(=O)CNC(=O)[C@H](CC(C)C)NC(=O)[C@@H](NC(=O)[C@@H](N)CC(=O)O)CSSC[C@@H]2NC(=O)[C@@H]3CSSC[C@@H](C(=O)N[C@@H](CCCCN)C(=O)N[C@@H](Cc4ccc(O)cc4)C(=O)N[C@H](C(=O)N[C@@H](Cc4ccccc4)C(N)=O)C(C)C)NC(=O)[C@H](Cc4c[nH]c5ccccc45)NC(=O)[C@H](CCCCN)NC(=O)[C@H](Cc4cnc[nH]4)NC(=O)[C@H]([C@@H](C)O)NC(=O)[C@H](CCCNC(=N)N)NC(=O)[C@H](CO)NC(=O)[C@H](CSSC[C@H](NC(=O)[C@H](CCCCN)NC(=O)[C@H](CCCNC(=N)N)NC1=O)C(=O)N[C@@H](CCC(=O)O)C(=O)N1CCC[C@H]1C(=O)N[C@@H](CC(=O)O)C(=O)N[C@@H](CC(N)=O)C(=O)N[C@@H](CC(=O)O)C(=O)N[C@@H](CCCCN)C(=O)N3)NC(=O)[C@H](C(C)C)NC(=O)[C@H](CC(C)C)NC(=O)[C@H](CC(N)=O)NC(=O)[C@@H]1CCCN1C(=O)[C@H](CCCNC(=N)N)NC2=O (H-DCLGFMRKCEPDNDKCCRPNLVCSRTHKWCKYVF-NH2; disulfide 2-17, 9-23, 16-30) | > 5 µM | 2.1 nM | > 10 µM | –
3 | CC[C@H](C)[C@@H]1NC(=O)[C@@H]2CSSC[C@@H]3NC(=O)[C@H](C(C)C)NC(=O)[C@H](CC(C)C)NC(=O)[C@H](CC(N)=O)NC(=O)[C@@H]4CCCN4C(=O)[C@H](CCCNC(=N)N)NC(=O)[C@H](CSSC[C@H](NC(=O)[C@@H](N)CC(=O)O)C(=O)N[C@@H](CC(C)C)C(=O)NCC(=O)N[C@@H](Cc4ccccc4)C(=O)N[C@@H](CCSC)C(=O)N[C@@H](CCCNC(=N)N)C(=O)N[C@@H](CCCCN)C(=O)N2)NC(=O)[C@H](CSSC[C@@H](C(=O)N[C@@H](CCCCN)C(=O)N[C@@H](Cc2ccc(O)cc2)C(=O)N[C@H](C(=O)N[C@@H](Cc2ccccc2)C(N)=O)C(C)C)NC(=O)[C@H](Cc2c[nH]c4ccccc24)NC(=O)[C@H](CC(=O)O)NC(=O)[C@H](Cc2cnc[nH]2)NC(=O)[C@H]([C@@H](C)O)NC(=O)[C@H](CCCNC(=N)N)NC(=O)[C@H](CO)NC3=O)NC(=O)[C@H](CCCCN)NC(=O)[C@H](CC(=O)O)NC(=O)[C@H](CC(N)=O)NC(=O)[C@H](CC(=O)O)NC(=O)[C@@H]2CCCN2C1=O (H-DCLGFMRKCIPDNDKCCRPNLVCSRTHDWCKYVF-NH2; disulfide 2-17, 9-23, 16-30) | – | 16 nM | > 10 µM | –
4 | CSCC[C@@H]1NC(=O)[C@H](Cc2ccccc2)NC(=O)CNC(=O)[C@H](CC(C)C)NC(=O)[C@@H](NC(=O)[C@@H](N)CC(=O)O)CSSC[C@@H]2NC(=O)[C@@H]3CSSC[C@@H](C(=O)N[C@@H](CCCCN)C(=O)N[C@@H](Cc4ccc(O)cc4)C(=O)N[C@H](C(=O)N[C@@H](Cc4ccccc4)C(N)=O)C(C)C)NC(=O)[C@H](Cc4c[nH]c5ccccc45)NC(=O)[C@H](CCCCN)NC(=O)[C@H](Cc4c[nH]cn4)NC(=O)[C@H]([C@@H](C)O)NC(=O)[C@H](CCCNC(=N)N)NC(=O)[C@H](CO)NC(=O)[C@H](CSSC[C@H](NC(=O)[C@H](CCCCN)NC(=O)[C@H](CCCNC(=N)N)NC1=O)C(=O)N[C@@H](Cc1cccc4ccccc14)C(=O)N1CCC[C@H]1C(=O)N[C@@H](CC(=O)O)C(=O)N[C@@H](CC(N)=O)C(=O)N[C@@H](CC(=O)O)C(=O)N[C@@H](CCCCN)C(=O)N3)NC(=O)[C@H](C(C)C)NC(=O)[C@H](CC(C)C)NC(=O)[C@H](CC(N)=O)NC(=O)[C@@H]1CCCN1C(=O)[C@H](CCCNC(=N)N)NC2=O | > 5 µM | 6 nM | – | 160 nM
5 | CC[C@H](C)[C@@H]1NC(=O)[C@@H]2CSSC[C@@H]3NC(=O)[C@H](C(C)C)NC(=O)[C@H](CC(C)C)NC(=O)[C@H](CC(N)=O)NC(=O)[C@@H]4CCCN4C(=O)[C@H](CCC(=O)O)NC(=O)[C@H](CSSC[C@H](NC(=O)[C@@H](N)CC(=O)O)C(=O)N[C@@H](CC(C)C)C(=O)NCC(=O)N[C@@H](Cc4ccccc4)C(=O)N[C@@H](CCSC)C(=O)N[C@@H](CCCNC(=N)N)C(=O)N[C@@H](CCCCN)C(=O)N2)NC(=O)[C@H](CSSC[C@@H](C(=O)N[C@@H](CCCCN)C(=O)N[C@@H](Cc2ccc(O)cc2)C(=O)N[C@H](C(=O)N[C@@H](Cc2ccccc2)C(N)=O)C(C)C)NC(=O)[C@H](Cc2c[nH]c4ccccc24)NC(=O)[C@H](CCCCN)NC(=O)[C@H](Cc2cnc[nH]2)NC(=O)[C@H]([C@@H](C)O)NC(=O)[C@H](CCCNC(=N)N)NC(=O)[C@H](CO)NC3=O)NC(=O)[C@H](CCCCN)NC(=O)[C@H](CC(=O)O)NC(=O)[C@H](CC(N)=O)NC(=O)[C@H](CC(=O)O)NC(=O)[C@@H]2CCCN2C1=O (H-DCLGFMRKCIPDNDKCCEPNLVCSRTHKWCKYVF-NH2; disulfide 2-17, 9-23, 16-30) | > 5 µM | 17 nM | > 10 µM | –
6 | CC[C@H](C)[C@@H]1NC(=O)[C@@H]2CSSC[C@@H]3NC(=O)[C@H](C(C)C)NC(=O)[C@H](CC(C)C)NC(=O)[C@H](CC(N)=O)NC(=O)[C@@H]4CCCN4C(=O)[C@H](CCCNC(=N)N)NC(=O)[C@H](CSSC[C@H](NC(=O)[C@@H](N)CC(=O)O)C(=O)N[C@@H](CC(C)C)C(=O)NCC(=O)N[C@@H](Cc4ccccc4)C(=O)N[C@@H](CCSC)C(=O)N[C@@H](CCCNC(=N)N)C(=O)N[C@@H](CCCCN)C(=O)N2)NC(=O)[C@H](CSSC[C@@H](C(=O)N[C@@H](CCCCN)C(=O)N[C@@H](Cc2ccc(O)cc2)C(=O)N[C@H](C(=O)N[C@@H](Cc2ccccc2)C(N)=O)C(C)C)NC(=O)[C@H](Cc2c[nH]c4ccccc24)NC(=O)[C@H](CCCCN)NC(=O)[C@H](Cc2cnc[nH]2)NC(=O)[C@H]([C@@H](C)O)NC(=O)[C@H](CCCNC(=N)N)NC(=O)[C@H](CO)NC3=O)NC(=O)[C@H](CCCCN)NC(=O)[C@H](CC(=O)O)NC(=O)[C@H](CC(N)=O)NC(=O)[C@H](CC(=O)O)NC(=O)[C@H](CCC(=O)O)NC1=O (H-DCLGFMRKCIEDNDKCCRPNLVCSRTHKWCKYVF-NH2; disulfide 2-17, 9-23, 16-30) | > 5 µM | 2.5 nM | > 10 µM | –
7 | CC[C@H](C)[C@@H]1NC(=O)[C@@H]2CSSC[C@@H]3NC(=O)[C@H](C(C)C)NC(=O)[C@H](CC(C)C)NC(=O)[C@H](CC(N)=O)NC(=O)[C@@H]4CCCN4C(=O)[C@H](CCCNC(=N)N)NC(=O)[C@H](CSSC[C@H](NC(=O)[C@@H](N)CC(=O)O)C(=O)N[C@@H](CC(C)C)C(=O)N[C@@H](C)C(=O)N[C@@H](Cc4ccccc4)C(=O)N[C@@H](CCSC)C(=O)N[C@@H](CCCNC(=N)N)C(=O)N[C@@H](CCCCN)C(=O)N2)NC(=O)[C@H](CSSC[C@@H](C(=O)N[C@@H](CCCCN)C(=O)N[C@@H](Cc2ccc(O)cc2)C(=O)N[C@H](C(=O)N[C@@H](Cc2ccccc2)C(N)=O)C(C)C)NC(=O)[C@H](Cc2c[nH]c4ccccc24)NC(=O)[C@H](CCCCN)NC(=O)[C@H](Cc2cnc[nH]2)NC(=O)[C@H]([C@@H](C)O)NC(=O)[C@H](CCCNC(=N)N)NC(=O)[C@H](CO)NC3=O)NC(=O)[C@H](CCCCN)NC(=O)[C@H](CC(=O)O)NC(=O)[C@H](CC(N)=O)NC(=O)[C@H](CC(=O)O)NC(=O)[C@@H]2CCCN2C1=O (H-DCLAFMRKCIPDNDKCCRPNLVCSRTHKWCKYVF-NH2; disulfide 2-17, 9-23, 16-30) | – | 27 nM | > 10 µM | –
8 | CC[C@H](C)[C@@H]1NC(=O)[C@@H]2CSSC[C@@H]3NC(=O)[C@H](C(C)C)NC(=O)[C@H](CC(C)C)NC(=O)[C@H](CC(N)=O)NC(=O)[C@H](CCCCN)NC(=O)[C@H](CCCNC(=N)N)NC(=O)[C@H](CSSC[C@H](NC(=O)[C@@H](N)CC(=O)O)C(=O)N[C@@H](CC(C)C)C(=O)NCC(=O)N[C@@H](Cc4ccccc4)C(=O)N[C@@H](CCSC)C(=O)N[C@@H](CCCNC(=N)N)C(=O)N[C@@H](CCCCN)C(=O)N2)NC(=O)[C@H](CSSC[C@@H](C(=O)N[C@@H](CCCCN)C(=O)N[C@@H](Cc2ccc(O)cc2)C(=O)N[C@H](C(=O)N[C@@H](Cc2ccccc2)C(N)=O)C(C)C)NC(=O)[C@H](Cc2c[nH]c4ccccc24)NC(=O)[C@H](CCCCN)NC(=O)[C@H](Cc2cnc[nH]2)NC(=O)[C@H]([C@@H](C)O)NC(=O)[C@H](CCCNC(=N)N)NC(=O)[C@H](CO)NC3=O)NC(=O)[C@H](CCCCN)NC(=O)[C@H](CC(=O)O)NC(=O)[C@H](CC(N)=O)NC(=O)[C@H](CC(=O)O)NC(=O)[C@@H]2CCCN2C1=O (H-DCLGFMRKCIPDNDKCCRKNLVCSRTHKWCKYVF-NH2; disulfide 2-17, 9-23, 16-30) | > 5 µM | 2.3 nM | > 10 µM | –
